Nine compounds from ChEMBL document CHEMBL1130113 (J Med Chem, 1997) can be followed below.

Assay [1] addresses Mu-type opioid receptor (Cavia porcellus, UniProt P97266). The assay can be described thus: Functional biological activity for mu opioid receptor was determined in vitro, on guinea pig ileum (GPI). Type of assay: tissue-based. In a few lines:
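A 2-3 cm guinea pig ileum segment was held in a 20 mL organ bath with 70 µM hexamethonium bromide and 0.125 µM mepyramine maleate, gassed with 95% O2/5% CO2 at 36 °C. Transmural stimulation used 0.5 ms square-wave pulses at 0.1 Hz, at 1.5× maximal-twitch voltage (~30 V). Twitch inhibition was read from dose-response curves against dermorphin or morphine.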

Assay [2] addresses Delta-type opioid receptor (Rattus norvegicus, UniProt P33533). The assay can be described thus: Affinity was assessed using competitive binding assay labeled with [3H]DPDPE (6.3 nM) for Opioid receptor delta 1. The gist of the method:
(§1)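 Rat brain synaptosomal membranes, preincubated, in duplicate tubes. Buffer 50 mM HEPES pH 7.5, 5 mM MgCl2, glycerol, protease inhibitors. Equilibrium incubation 120 min at room temperature (22-23 °C). Labeled peptide displaced by 6-14 analogue concentrations spanning a 1000-fold range. Filtered on glass fiber and washed 3× with ice-cold buffer containing 0.01% BSA. Ki from IC50 by Cheng-Prusoff.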

Assay [3] deals with Mu-type opioid receptor (Rattus norvegicus, UniProt P33535). The assay can be described thus: Affinity was assessed using competitive binding assay labeled with [3H]- DAGO (1.28 nM) for Opioid receptor mu 1. The gist of the method:
as §1

The target in assay [4] is Delta-type opioid receptor (Mus musculus, UniProt P32300). The assay can be described thus: Functional biological activity for Opioid receptor delta 1 was determined in vitro, on mouse vas deferens (MVD). The class given is tissue-based.
Assay [5] can be described thus: IC50 ratio measured as the IC50 value of GPI to that of MVD. Type of assay: functional.
The target of assay [6] is Opioid receptors; mu & delta (Homo sapiens) (UniProt P41143+P35372). The assay can be described thus: Selectivity ratio measured as the Ki ratio of mu receptor th that of delta receptor. The class given is protein assay. In a few lines:
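Ratio of Ki values for mu and delta receptors. Both were measured in rat brain synaptosomal membranes in 50 mM HEPES pH 7.5 with 5 mM MgCl2, glycerol and protease inhibitors, for 120 min at 22-23 °C. Radioligand was displaced by 6-14 concentrations over a 1000-fold range. Bound ligand was collected by glass-fiber filtration, and Ki came from IC50 by Cheng-Prusoff.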

The structures appear in SMILES notation. Where a SMILES comes first, the peptide text is derived from it. [ ]: non-standard residue; d: D form. Aib = CC(C)(N)C(=O)O Bounds are passed on as bounds.

Delta-type opioid receptor (Rattus norvegicus, UniProt P33533), sequence (P33533 whole entry): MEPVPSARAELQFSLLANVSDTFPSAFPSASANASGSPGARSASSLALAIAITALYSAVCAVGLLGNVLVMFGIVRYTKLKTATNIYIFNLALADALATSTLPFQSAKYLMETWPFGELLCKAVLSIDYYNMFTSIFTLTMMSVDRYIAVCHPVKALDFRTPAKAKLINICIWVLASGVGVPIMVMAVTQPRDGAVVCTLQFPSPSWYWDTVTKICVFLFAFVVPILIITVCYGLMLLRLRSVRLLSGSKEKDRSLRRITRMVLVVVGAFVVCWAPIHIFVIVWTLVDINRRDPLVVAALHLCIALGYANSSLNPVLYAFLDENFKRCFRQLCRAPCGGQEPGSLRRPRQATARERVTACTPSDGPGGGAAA
Delta-type opioid receptor (Mus musculus, UniProt P32300), sequence (P32300 whole entry): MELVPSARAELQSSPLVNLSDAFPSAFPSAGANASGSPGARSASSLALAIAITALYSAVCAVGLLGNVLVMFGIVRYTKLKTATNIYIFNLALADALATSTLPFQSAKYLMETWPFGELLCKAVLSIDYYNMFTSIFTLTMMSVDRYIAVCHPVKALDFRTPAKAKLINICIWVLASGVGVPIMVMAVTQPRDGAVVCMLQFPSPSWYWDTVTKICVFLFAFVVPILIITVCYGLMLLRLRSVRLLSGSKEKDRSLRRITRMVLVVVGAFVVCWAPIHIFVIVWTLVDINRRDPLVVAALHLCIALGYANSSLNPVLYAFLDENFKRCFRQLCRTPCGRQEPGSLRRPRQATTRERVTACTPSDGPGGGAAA
Mu-type opioid receptor (Cavia porcellus, UniProt P97266), sequence (P97266 whole entry): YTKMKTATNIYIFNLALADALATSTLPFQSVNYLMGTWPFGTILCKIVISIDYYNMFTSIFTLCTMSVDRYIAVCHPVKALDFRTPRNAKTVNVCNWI
Mu-type opioid receptor (Rattus norvegicus, UniProt P33535), sequence (P33535 whole entry): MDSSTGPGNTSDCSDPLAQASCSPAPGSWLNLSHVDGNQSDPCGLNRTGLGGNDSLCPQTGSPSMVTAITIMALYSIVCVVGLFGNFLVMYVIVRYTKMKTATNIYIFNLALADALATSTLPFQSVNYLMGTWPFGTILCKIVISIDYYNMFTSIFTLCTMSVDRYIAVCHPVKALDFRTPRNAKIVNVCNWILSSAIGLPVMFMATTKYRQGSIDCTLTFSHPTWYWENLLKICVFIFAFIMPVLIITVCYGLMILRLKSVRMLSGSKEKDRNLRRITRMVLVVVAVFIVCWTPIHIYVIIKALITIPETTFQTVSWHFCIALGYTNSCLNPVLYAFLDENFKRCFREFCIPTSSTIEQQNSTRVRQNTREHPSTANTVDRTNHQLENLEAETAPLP
Opioid receptors; mu & delta (Homo sapiens), sequence (P35372 whole entry, looked up): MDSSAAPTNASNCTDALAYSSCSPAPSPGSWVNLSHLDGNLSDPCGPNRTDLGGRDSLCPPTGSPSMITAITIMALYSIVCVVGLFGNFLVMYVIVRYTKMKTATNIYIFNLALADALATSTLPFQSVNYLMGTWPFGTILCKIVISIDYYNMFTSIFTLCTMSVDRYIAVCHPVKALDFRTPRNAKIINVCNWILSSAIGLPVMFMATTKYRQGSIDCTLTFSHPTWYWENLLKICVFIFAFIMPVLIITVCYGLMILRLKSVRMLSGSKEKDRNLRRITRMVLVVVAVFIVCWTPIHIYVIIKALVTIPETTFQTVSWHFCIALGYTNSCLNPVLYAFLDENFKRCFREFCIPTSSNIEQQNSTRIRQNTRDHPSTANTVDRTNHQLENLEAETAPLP
Opioid receptors; mu & delta (Homo sapiens), sequence (P41143 whole entry, looked up): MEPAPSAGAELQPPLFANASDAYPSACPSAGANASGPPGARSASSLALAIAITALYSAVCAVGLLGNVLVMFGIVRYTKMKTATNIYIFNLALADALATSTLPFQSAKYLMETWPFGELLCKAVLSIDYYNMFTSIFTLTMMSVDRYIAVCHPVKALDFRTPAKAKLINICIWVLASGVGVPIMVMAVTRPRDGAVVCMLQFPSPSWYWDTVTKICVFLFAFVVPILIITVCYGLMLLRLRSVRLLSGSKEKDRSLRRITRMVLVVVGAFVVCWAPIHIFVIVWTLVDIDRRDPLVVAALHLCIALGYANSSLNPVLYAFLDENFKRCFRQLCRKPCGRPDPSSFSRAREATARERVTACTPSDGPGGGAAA

As usually defined, the IC50 is the concentration needed to halve the response being measured. The low end stands for greater potency, the high end for weaker potency. The term Ki denotes the equilibrium dissociation constant of an inhibitor or competing ligand from its target. Take `CC(C)[C@H](NC(=O)[C@H](CC(=O)O)NC(=O)C(C)(C)NC(=O)[C@@H](C)NC(=O)[C@@H](N)Cc1ccc(O)cc1)C(=O)N[C@H](C(=O)NCC(N)=O)C(C)C`: the IC50 in assay [1] is greater than 10 nM; in assay [4] it was 57.3 nM. Further, the Ki amounted to 0.8 nM in assay [2] and 4.54 µM in assay [3]. In assay [5], the IC50 ratio was greater than 175. Moreover, in assay [6], the Selectivity ratio came to 5680.

On to `CC(C)[C@H](NC(=O)[C@H](CC(=O)O)NC(=O)C(C)(C)NC(=O)C(C)(C)NC(=O)[C@@H](N)Cc1ccc(O)cc1)C(=O)N[C@H](C(=O)NCC(N)=O)C(C)C`, for which the figures for the IC50 in assay [1] and in assay [4] were greater than 10 nM and 70 nM, respectively. Also, the Ki in assay [2] stood at 3.62 nM; in assay [3] it was 15.2 µM.

Take `CC(C)[C@H](NC(=O)[C@H](CC(=O)O)NC(=O)[C@@H](C)NC(=O)[C@@H](C)NC(=O)[C@@H](N)Cc1ccc(O)cc1)C(=O)N[C@H](C(=O)NCC(N)=O)C(C)C`: the Ki amounted to 5.72 nM in assay [2] and 13.6 µM in assay [3].

On to `CC(C)[C@H](NC(=O)[C@@H](NC(=O)C(C)(C)NC(=O)[C@H](Cc1ccccc1)NC(=O)[C@@H](C)NC(=O)[C@@H](N)Cc1ccc(O)cc1)C(C)C)C(=O)NCC(N)=O`, for which the IC50 in assay [1] turned out to be 4.5 nM; in assay [4] it was 0.36 nM. Moreover, the results for the Ki in assay [2] and in assay [3] were 0.2 nM and 0.00043 µM, respectively. In addition, in assay [5], the IC50 ratio amounted to 13.

`CC(C)[C@H](NC(=O)[C@H](CC(=O)O)NC(=O)C(C)(C)NC(=O)[C@@H](N)Cc1ccc(O)cc1)C(=O)N[C@H](C(=O)NCC(N)=O)C(C)C` (H-Y[Aib]DVVG-NH2): the Ki worked out at 2630 nM in assay [2] and 441 µM in assay [3].

As to `CC(C)[C@H](NC(=O)[C@@H](NC(=O)C(C)(C)NC(=O)[C@H](Cc1ccccc1)NC(=O)[C@@H](C)NC(=O)[C@@H](N)Cc1ccc(O)cc1)C(C)C)C(=O)NCC(=O)O`, the Ki in assay [2] stood at 0.11 nM; in assay [3] it was 0.00448 µM.

With `CC(C)[C@H](NC(=O)[C@@H](NC(=O)[C@@H](CC(=O)O)NC(=O)C(C)(C)NC(=O)C(C)(C)NC(=O)[C@@H](N)Cc1ccc(O)cc1)C(C)C)C(=O)NCC(N)=O`, the IC50 ratio in assay [5] is greater than 21.

In assay [1], `CC(NC(=O)[C@@H](N)Cc1ccc(O)cc1)C(=O)N[C@@H](Cc1ccccc1)C(=O)N[C@@H](CC(=O)O)C(=O)N[C@H](C(=O)N[C@H](C(=O)NCC(N)=O)C(C)C)C(C)C` (single isomer, unassigned) [DELTORPHIN C] had an IC50 of 420 nM.

With `CC(C)[C@H](NC(=O)[C@H](CC(=O)O)NC(=O)[C@H](Cc1ccccc1)NC(=O)C(C)(C)NC(=O)[C@@H](N)Cc1ccc(O)cc1)C(=O)N[C@H](C(=O)NCC(N)=O)C(C)C` (H-Y[Aib]FDVVG-NH2), the values for the IC50 in assay [1] and in assay [4] were greater than 10 nM and 1.44 nM, respectively. Besides, the Ki in assay [2] was 0.12 nM; in assay [3] it was 1.02 µM. Further, the IC50 ratio in assay [5] is greater than 7000.
